16 molecules from ChEMBL document CHEMBL1129651, “3-Phenyl-substituted imidazo[1,5-alpha]quinoxalin-4-ones and imidazo[1,5-alpha]quinoxaline ureas that have high affinity at the GABAA/benzodiazepine receptor complex” (J Med Chem, 1996) can be followed below.

The target of test [1] is GABA A receptor alpha-3/beta-2/gamma-2 (Rattus norvegicus) (UniProt P18508+P20236+P63138). In words: In vitro efficacy as change in chloride current against GABA-A alpha-3-beta-2-gamma-2 subunit expression. The class given is functional.
The target of test [2] is GABA-A receptor; anion channel. In words: Binding affinity against benzodiazepine receptor (BzR) in rat cortical membranes determined by competition experiments with radiolabeled [3H]flunitrazepam (Fnz). The test is classed as cell membranes.
In test [3] the test system is Rattus norvegicus. In words: Ability to antagonize metrazole-induced seizures (clonic and tonic) in rats after intraperitoneal injection. The conditions noted are these: ip.
Test [4] concerns the target GABA-A receptor; anion channel (Rattus norvegicus) (UniProt O09028+P15431+P18506+P18508+P19969+P20236+P23574+P23576+P28471+P28473+P30191+P62813+P63079+P63138+Q91ZM7+Q9ES14).
For test [5], the species on record is Mus musculus. In words: Antagonism of benzodiazepine traction in mice. The class given is functional. In a few lines: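 Male CF-1 mice given triazolam 1 mg/kg ip together with test compound ip, starting at 100 mg/kg, in 0.25% aqueous methyl cellulose. Dose-response run on 0.5 log scale. Loss of traction scored 15 min later. Absence of the expected loss marks antagonism. ED50 taken from lower doses.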

The species entered for test [6] is Mus musculus. In words: Compound was tested for acute electroshock physical dependence activity (drug MA50/V122 MA50); Active. The test is classed as functional. In a few lines:
(§1)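 Male CF-1 mice, 10/group, dosed sc twice daily for 3 days (0800, then 2 times that dose at 1600). Flumazenil 2.5 mg/kg iv in 5% aqueous N,N-dimethylacetamide given 24 h after the last dose. 5 min later electroshock seizure threshold estimated by up-down method (0.05 log steps; transpinnal 0.6 ms pulses, 100 Hz, 0.2 s). Comparison is against a saline-treated, flumazenil-injected control group.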

Test [7] is filed under the species Mus musculus. Put plainly: Acute electroshock physical dependence activity (drug MA50/V122 MA50). The test is classed as functional. In a few lines: as §1
Test [8] is filed under the species Mus musculus. In words: Compound was tested for ethanol potentiation expressed as the loss of traction response (muscle relaxation). The class given is functional. In a few lines: (§2)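 Male CF-1 mice given 50% aqueous ethanol orally (7.5 mL/kg) plus test compound sc in 0.25% aqueous methyl cellulose (10 mL/kg). Tested 30 min later. Traction: hindlimb placed on wire within 10 s when suspended by forepaws. Righting: rolls onto feet within 10 s when released on its back. Six mice per dose; ED50s determined.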

Test [9] is filed under the species Mus musculus. Put plainly: Compound was tested for ethanol potentiation expressed as loss of righting reflex (anesthesia). The test is classed as functional. In a few lines:
as §2

For test [10], the species on record is Mus musculus. In words: Compound was tested for Acute electroshock physical dependence activity (drug MA50/V122 MA50); No significant activity. The class given is functional. In outline:
as §1

Some results are limits rather than exact numbers.

As usually defined, the Ki is a dissociation constant, usually derived from enzyme kinetics or from competition with a known ligand. A high value points to lower affinity. The ED50 is the dose that gives a 50% effect, or the effect in half of the subjects. Take `CC(C)n1c(=O)c2c(-c3cccc(C(F)(F)F)c3)ncn2c2ccccc21`: in test [1], the Cl - current change is 0.03. In [2], this molecule displayed a Ki of 0.188 µM. Besides, in test [3], the median effective dose (ED50) was greater than 50 mg/kg. The TBPS shift in [4] came to 0.45.

In the case of `COc1ccc(-c2ncn3c2CN(C(=O)N2CC(C)N(C)C(C)C2)c2ccccc2-3)cc1` (stereo not drawn), the ED50 is greater than 30 mg/kg in test [5] and 0.8 mg/kg in [3]. Also, the affinity in test [2] corresponds to a Ki of 0.00416 µM. Besides, the Activity in test [6] was 0.6. In addition, the TBPS shift in test [4] was 0.27.

Molecule `COc1cccc(-c2ncn3c2c(=O)n(C(C)C)c2ccccc23)c1` gave a Cl - current change in test [1] of 0.12. Also, in test [2], the Ki is 0.207 µM. In test [3], this molecule yielded a median effective dose (ED50) greater than 50 mg/kg. Also, the TBPS shift in [4] turned out to be 0.24.

The molecule `O=C(N1CCCC1)N1Cc2c(-c3ccc(F)cc3)ncn2-c2ccccc21` came in with an Activity in test [7] of 0.88. Further, the median effective dose (ED50) in [5] is greater than 30 mg/kg; in test [8], 0.34 mg/kg; in [9] it was greater than 30 mg/kg; in [3] it was 14.8 mg/kg. The Ki in test [2] was 0.00097 µM. In [4], the TBPS shift is 0.64.

Regarding `COc1ccc(-c2ncn3c2c(=O)n(C(C)C)c2c(Cl)cccc23)cc1`, in [1], the Cl - current change was 1. Also, the ED50 is greater than 30 mg/kg in test [5], greater than 30 mg/kg in test [8], greater than 30 mg/kg in test [9] and 1.3 mg/kg in [3]. The Activity in [10] is 0.91. This molecule also displayed a Ki in test [2] of 0.0279 µM. Further, the TBPS shift in test [4] came out at 1.04.

As to `COc1ccc(-c2ncn3c2c(=O)n(C(C)C)c2c(C)cccc23)cc1`, in test [1], the Cl - current change was 1.3. The molecule also had a Ki in [2] of 0.0497 µM. In addition, it took a dose of 3.1 mg/kg to reach the 50% effect level in [3] (ED50). Besides, the TBPS shift in test [4] worked out at 0.92.

Take `CC(C)n1c(=O)c2c(-c3ccc(F)cc3)ncn2c2ccccc21`: in [1], the Cl - current change stood at 0.45. Also, the ED50 is greater than 30 mg/kg in test [5], 14 mg/kg in [8], greater than 30 mg/kg in [9] and 30 mg/kg in test [3]. Also, the Activity in test [10] stood at 1. This molecule returned a Ki in test [2] of 0.115 µM. The TBPS shift in test [4] stood at 0.58.

In turn, `CC1CN(C(=O)N2Cc3c(-c4ccc(F)cc4)ncn3-c3ccccc32)CC(C)N1` (stereo not drawn) displayed an Activity in test [7] of 0.7. Further, the ED50 in test [5] was greater than 30 mg/kg; in [8], 4 mg/kg; in [9], greater than 30 mg/kg; in [3], 1.1 mg/kg. In test [2], this molecule registered a Ki of 0.00585 µM. In addition, the TBPS shift in test [4] stood at 0.75.

Take `Cc1cccc2c1n(C(C)C)c(=O)c1c(-c3ccc(F)cc3)ncn12`: the Cl - current change in test [1] came out at 1.7. In test [2], this molecule gave a Ki of 0.126 µM. Also, the 50% effect level in [3] (ED50) was put at a dose of 2.6 mg/kg. Also, the TBPS shift in [4] came out at 1.83.

In [1], `CC(C)n1c(=O)c2c(-c3ccc(F)cc3)ncn2c2ccc(Cl)cc21` registered a Cl - current change of 0.03. The affinity in test [2] corresponds to a Ki of 1.69 µM. Also, in [3], the ED50 was greater than 50 mg/kg. For the same molecule, in [4], the TBPS shift stood at 0.14.

Turning to `CC(C)n1c(=O)c2c(-c3ccc(F)cc3)ncn2c2cccc(Cl)c21`, the Cl - current change in test [1] turned out to be 3.4. Further, the Ki in [2] was determined as 0.0146 µM. In [3], this molecule gave a median effective dose (ED50) of 0.9 mg/kg. Also, in test [4], the TBPS shift turned out to be 2.04.

On to `O=C(N1CCOCC1)N1Cc2c(-c3ccc(F)cc3)ncn2-c2ccc(F)cc21`, for which the Activity in [7] came to 0.7. For the same molecule, the ED50 in test [5] was greater than 30 mg/kg; in [8] it was 5 mg/kg; in [9], 17 mg/kg; in test [3] it was 0.14 mg/kg. In [2], the Ki was 0.00216 µM. Moreover, in [4], the TBPS shift was 0.7.

`CC(C)n1c(=O)c2c(-c3ccc(C(F)(F)F)cc3)ncn2c2ccccc21`: in [1], the Cl - current change came to 0.36. Further, in test [2], the Ki was greater than 10 µM. In test [4], the TBPS shift turned out to be 0.36.

On to `CC(C)n1c(=O)c2c(-c3noc(C4CC4)n3)ncn2c2ccccc21` [PANADIPLON], for which the ED50 in test [5] is 1.7 mg/kg; in [8], 6.6 mg/kg; in test [9], greater than 30 mg/kg; in test [3] it was 1.6 mg/kg. Further, the Activity in test [10] is 0.95.

In [7], `O=C(N1CCCCC1)N1Cc2c(-c3ccccc3)ncn2-c2ccccc21` came in with an Activity of 0.82. Moreover, the ED50 in test [5] was greater than 30 mg/kg; in test [8], 0.5 mg/kg; in test [9], greater than 30 mg/kg; in test [3], 4.5 mg/kg. For the same molecule, affinity in [2] was put at a Ki of 0.00165 µM. Also, the TBPS shift in test [4] was 0.52.

The molecule `CC(C)OC(=O)N1Cc2c(-c3ccc(F)cc3)ncn2-c2ccccc21` returned an Activity in test [7] of 0.83. For the same molecule, the ED50 in test [5] is greater than 30 mg/kg; in test [8] it was greater than 30 mg/kg; in test [9], greater than 30 mg/kg; in [3], 6.3 mg/kg. In [2], this molecule came in with a Ki of 0.0508 µM. The TBPS shift in test [4] was determined as 0.93.
